Assay results reported in publication PMC10088587 (Archives of Microbiology, 2023).
≈ marks a conversion by molar mass, not a printed value. Counter-ions that a name gives are not always drawn.

Assays:
[1] = test system: MDCK cells; assay: Cytotoxicity assay; assay type: cell-based; details: 48 h, MTT; for NCTC (EC50): NCTC was selected as EC50 (HA test)
Summary of the method: (§1)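 MDCK cells seeded at 3×10^4/well in 10% FBS and grown 24 h at 37 °C to semi-confluency. Exposed 48 h to twofold dilutions of test compound (2.5 to 0.001 mg/ml), 4 wells per dilution. MTT for 2–3 h at 37 °C in the dark, formazan dissolved in DMSO, OD read at 540 nm, viability taken as % of untreated control. CC50 read from dose-response curves.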

[2] = test system: influenza A/PR/8/34 (H1N1) virus; assay type: cell-based
[3] = target: virus surface HA glycoprotein (Influenza A virus, UniProt P03452); assay: Hemagglutination inhibition assay; assay type: biochemical; details: twofold dilutions from CC50, 4 HA unit of virus, 1% cRBC
Sequence of virus surface HA glycoprotein (P03452 18-342 limits assumed): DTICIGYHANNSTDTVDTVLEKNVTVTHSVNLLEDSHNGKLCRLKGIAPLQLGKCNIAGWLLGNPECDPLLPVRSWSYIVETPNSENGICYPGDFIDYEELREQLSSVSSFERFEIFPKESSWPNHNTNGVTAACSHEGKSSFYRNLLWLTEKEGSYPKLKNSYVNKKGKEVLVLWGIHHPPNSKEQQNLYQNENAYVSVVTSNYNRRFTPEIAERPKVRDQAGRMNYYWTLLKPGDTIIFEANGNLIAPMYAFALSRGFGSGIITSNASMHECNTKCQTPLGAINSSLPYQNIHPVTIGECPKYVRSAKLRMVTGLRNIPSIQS
Sequence of virus surface HA glycoprotein (P03452 344-565 limits assumed): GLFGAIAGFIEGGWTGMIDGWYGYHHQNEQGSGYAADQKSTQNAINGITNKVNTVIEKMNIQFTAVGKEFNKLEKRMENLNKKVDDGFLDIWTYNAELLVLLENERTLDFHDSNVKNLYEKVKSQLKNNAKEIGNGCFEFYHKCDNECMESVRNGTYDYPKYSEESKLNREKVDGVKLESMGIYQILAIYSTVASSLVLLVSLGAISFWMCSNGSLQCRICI

[4] = test system: H1N1-induced apoptosis in MDCK cells; assay type: cell-based
[5] = Critical micelle concentration; assay type: physicochemical
[6] = test system: MDCK cells; assay type: cell-based
[7] = Cytotoxicity assay; assay type: cell-based; details: dog, MDCK cells
Summary of the method: as §1

SMILES | CC50 [1] [µg/mL] | NCTC (EC50) [1] [µg/mL] | Log HA decrement (mean ± SD), Co-pen [2] [logs] | Apoptosis evaluation (%), Q4 healthy cells [4] [%] | CMC (critical micelle concentration) [5] | also measured
CCC(CC)O[C@@H]1C=C(C(=O)O)C[C@H](N)[C@H]1NC(C)=O [Ose, oseltamivir carboxylate, reference compound] | 788.5 ± 6.0 (≈ 2770 µM) | 394.2 ± 0.0 | 8 | – | – | Log HA decrement (mean ± SD), Post-pen [2]: 8 logs; Log HA decrement (mean ± SD), Pre-pen [2]: 8 logs; Dilution to give HI + [3]: 1st
CCCCCCCCCCCCCCCCCC[N+](C)(C)CCCCCCCCCCCC[N+](C)(C)CCCCCCCCCCCCCCCCCC.[Br-].[Br-] [GSJ, Dodecamethylene-1, 12-bis (N, N-dimethyl-N-octadecylammonium bromide)] | 48.6 ± 0.0 | 0.6 ± 0.2 | – | 68.75 | 0.0331 | –
CCCCCCCCCCCC[N+](C)(C)CCOCC[N+](C)(C)CCCCCCCCCCCC.[Br-].[Br-] [GSD, 3-oxa-1,5-pentane-bis(N,N-dimethyl-N-dodecylammonium bromide)] | 4.9 ± 0.1 | 1.7 ± 0.6 | – | – | 1.047 | Log HA decrement (mean ± SD), Post-pen [2]: 5.5 logs; Apoptosis evaluation (%), Q2 late apoptosis [4]: 46.70%
CCCCCCCCCCCCCCCC[N+](C)(C)CCCCCCCCCCCC[N+](C)(C)CCCCCCCCCCCCCCCC.[Br-].[Br-] [GSG, Dodecamethylene-1,12-bis(N,N-dimethyl-N-hexadecylammonium bromide)] | 11.9 ± 0.0 | 1.7 ± 1.3 | – | 70.10 | 0.022 | –
CCCCCCCCCCCCCCCC[N+](C)(C)CCCCCCCCCC[N+](C)(C)CCCCCCCCCCCCCCCC.[Br-].[Br-] [GSF, Decamethylene-1,10-bis(N,N-dimethyl-N-hexadecylammonium bromide)] | 8.8 ± 0.0 | 1.7 ± 0.5 | – | 70.50 | 0.032 | Apoptosis evaluation (%), Q4 healthy cells [6]: 82.950 ± 8.132%
NC12CC3CC(CC(C3)C1)C2 [Ama, amantadine hydrochloride, reference compound] | – | – | 7 | – | – | CC50 at 48 h [7]: 197 ± 1.5 µg/mL; EC50 at 48 h [7]: 98.5 µg/mL
CCCCCCCCCCCC[N+](C)(C)CCCCCCCCCC[N+](C)(C)CCCCCCCCCCCC.[Br-].[Br-] [GSC, Decamethylene-1,10-bis(N,N-dimethyl-N-dodecylammonium bromide)] | 4.0 ± 0.0 | 1.2 ± 0.6 | 6.5 | 37.50 | 0.63 | Apoptosis evaluation (%), Q4 healthy cells [6]: 37.500 ± 9.900%; Log HA decrement (mean ± SD), Pre-pen [2]: 4.5 logs
CCCCCCCCCCCCCCCC[N+](C)(C)CCCCCC[N+](C)(C)CCCCCCCCCCCCCCCC.[Br-].[Br-] [GSA, Hexamethylene-1,6-bis(N,N-dimethyl-N-hexadecylammonium bromide)] | 7.7 ± 0.0 | 2.6 ± 1.7 | 6.5 | 54.85 | 0.034 | –
CCCCCCCCCCCCCCCCCC[N+](C)(C)CCCCCCCCCC[N+](C)(C)CCCCCCCCCCCCCCCCCC.[Br-].[Br-] [GSI, Decamethylene-1,10-bis(N,N-dimethyl-N-octadecylammonium bromide)] | 16.4 ± 0.0 | 2.6 ± 1.5 | – | 77.90 | 0.0213 | Apoptosis evaluation (%), Q4 healthy cells [6]: 84.850 ± 1.202%
CCCCCCCCCCCCCCCCCC[N+](C)(C)Cc1ccc(C[N+](C)(C)CCCCCCCCCCCCCCCCCC)cc1.[Br-].[Br-] [GSK, 1,4-phenylene-bis(methylene) bis (N,N-dimethyl-N-octadecylammonium bromide)] | 1229.2 ± 0.0 | 307.3 ± 0.0 | – | – | 0.29 | –
CCCCCCCCCCCC[N+](C)(C)CCCCCC[N+](C)(C)CCCCCCCCCCCC.[Br-].[Br-] [GSE, Hexamethylene-1,6-bis (N,N-dimethyl-N-dodecylammonium bromide)] | 3.4 ± 0.0 | 0.9 ± 0.5 | – | – | 0.98 | Apoptosis evaluation (%), Q3 early apoptosis [4]: 54.10%
CCCCCCCCCCCC[N+](C)(C)CCCNCCC[N+](C)(C)CCCCCCCCCCCC.[Br-].[Br-] [GSB, 4-aza-1,7-heptane-bis(N,N-dimethyl-N-dodecylammonium bromide)] | 1.9 ± 0.1 | 0.7 ± 0.3 | – | – | 1.047 | Apoptosis evaluation (%), Q2 late apoptosis [4]: 49.50%
CCCCCCCCCCCCCCCC[N+](C)(C)Cc1ccc(C[N+](C)(C)CCCCCCCCCCCCCCCC)cc1.[Br-].[Br-] [GSH, 1,4-phenylene-bis(methylene)bis (N,N-dimethyl-N-hexadecylammonium bromide)] | 522.2 ± 0.0 | 36.7 ± 28.6 | – | 68.05 | 0.48 | –
